Reference: ChEMBL document CHEMBL1132173, “Novel derivatives of 2-pyridinemethylamine as selective, potent, and orally active agonists at 5-HT1A receptors” (J Med Chem, 1999)

Experiments:
[1] = molecular target: T1, 5-hydroxytryptamine receptor 1A (Homo sapiens, UniProt P08908); assay: In vitro effective concentration required to inhibit forskolin-stimulated cAMP levels in HA7 cells expressing human 5-HT1A receptor; type: functional, cell-based
T1 sequence (P08908 whole entry): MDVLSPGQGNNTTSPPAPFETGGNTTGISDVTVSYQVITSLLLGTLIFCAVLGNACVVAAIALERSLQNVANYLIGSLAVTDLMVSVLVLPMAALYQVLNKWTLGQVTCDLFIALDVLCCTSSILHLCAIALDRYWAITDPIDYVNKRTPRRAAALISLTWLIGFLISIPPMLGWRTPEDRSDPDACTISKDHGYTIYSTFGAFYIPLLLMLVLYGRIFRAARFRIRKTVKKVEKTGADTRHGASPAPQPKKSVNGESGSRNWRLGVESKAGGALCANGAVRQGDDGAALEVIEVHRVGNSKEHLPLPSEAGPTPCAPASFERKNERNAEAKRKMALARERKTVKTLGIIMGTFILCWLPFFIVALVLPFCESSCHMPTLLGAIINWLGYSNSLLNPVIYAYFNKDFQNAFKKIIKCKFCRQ
Outline: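 HeLa HA7 cells stably expressing human 5-HT1A, at 80–90% confluency, antibiotic-free for 24 h. Preincubated 10 min at RT in DMEM/10 mM Hepes, then drug at 0.1 nM–100 µM with 100 µM forskolin and 100 µM IBMX for 10 min at RT. Stopped with 0.1 N HCl; cAMP by radioimmunoassay as % of forskolin control; pEC50.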

[2] = test system: Rattus norvegicus; assay: Effective intraperitoneal dose in vivo in rat after 15 mins to induce lower lip retraction; type: functional; settings: ip, 0.25 h
Outline: (§1)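 Observed in 10 min windows centred 15 and 60 min post-dose, 10 s each minute, scoring lower lip retraction present or absent (0–10).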

[3] = test system: Rattus norvegicus; assay: Induction of lower lip retraction in rat 60 min after administration, effective peroral dose determined in vivo; type: functional; settings: po, 1 h; outline: as §1
[4] = molecular target: T2, 5-hydroxytryptamine receptor 1A (Rattus norvegicus, UniProt P19327); assay: Binding affinity towards 5-hydroxytryptamine 1A receptor in rat cortex using [3H]8-OH-DPAT as a radioligand
T2 sequence (P19327 whole entry): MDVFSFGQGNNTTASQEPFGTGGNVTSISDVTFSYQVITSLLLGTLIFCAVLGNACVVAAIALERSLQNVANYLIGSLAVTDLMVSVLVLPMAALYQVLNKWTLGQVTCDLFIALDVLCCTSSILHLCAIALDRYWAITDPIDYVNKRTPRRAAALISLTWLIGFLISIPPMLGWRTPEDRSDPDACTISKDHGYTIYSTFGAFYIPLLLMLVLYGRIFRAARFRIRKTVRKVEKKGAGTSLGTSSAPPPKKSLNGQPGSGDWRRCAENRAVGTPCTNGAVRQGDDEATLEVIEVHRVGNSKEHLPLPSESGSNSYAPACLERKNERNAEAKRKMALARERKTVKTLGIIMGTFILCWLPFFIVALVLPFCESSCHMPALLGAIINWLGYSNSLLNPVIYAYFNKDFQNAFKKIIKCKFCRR
Outline: (§2)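 Rat tissue membranes, competition against radioligand at 23 °C. Nonspecific binding: 5-HT for 5-HT1A (30 min), (+)-butaclamol for D2 (60 min), phentolamine for α1 (30 min). Tris HCl 50 mM pH 7.4 buffers. Filtration through glass-fibre filters, then scintillation counting. Run in triplicate; IC50 by nonlinear regression; Ki by Cheng–Prusoff; mean pKi of three determinations.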

[5] = molecular target: T3, Adrenergic receptor alpha-1 (Rattus norvegicus, UniProt P15823+P23944+P43140); assay: Binding affinity towards Alpha-1 adrenergic receptor using prazosin as a radioligand in rat cortex; outline: as §2
T3 sequence (P15823 whole entry): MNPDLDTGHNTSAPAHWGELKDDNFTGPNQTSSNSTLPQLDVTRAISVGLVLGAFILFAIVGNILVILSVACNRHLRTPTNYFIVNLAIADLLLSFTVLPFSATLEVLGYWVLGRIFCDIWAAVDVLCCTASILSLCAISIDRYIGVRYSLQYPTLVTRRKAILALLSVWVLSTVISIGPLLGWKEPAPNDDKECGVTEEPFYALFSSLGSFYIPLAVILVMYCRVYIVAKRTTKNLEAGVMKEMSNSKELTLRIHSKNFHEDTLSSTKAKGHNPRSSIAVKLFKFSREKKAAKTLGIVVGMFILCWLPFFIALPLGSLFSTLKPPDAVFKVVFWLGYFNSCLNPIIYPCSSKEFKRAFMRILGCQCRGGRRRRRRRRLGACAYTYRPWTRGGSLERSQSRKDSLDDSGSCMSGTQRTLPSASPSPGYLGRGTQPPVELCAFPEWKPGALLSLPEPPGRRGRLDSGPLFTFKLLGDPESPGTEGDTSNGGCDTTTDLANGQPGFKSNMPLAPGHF
T3 sequence (P23944 whole entry): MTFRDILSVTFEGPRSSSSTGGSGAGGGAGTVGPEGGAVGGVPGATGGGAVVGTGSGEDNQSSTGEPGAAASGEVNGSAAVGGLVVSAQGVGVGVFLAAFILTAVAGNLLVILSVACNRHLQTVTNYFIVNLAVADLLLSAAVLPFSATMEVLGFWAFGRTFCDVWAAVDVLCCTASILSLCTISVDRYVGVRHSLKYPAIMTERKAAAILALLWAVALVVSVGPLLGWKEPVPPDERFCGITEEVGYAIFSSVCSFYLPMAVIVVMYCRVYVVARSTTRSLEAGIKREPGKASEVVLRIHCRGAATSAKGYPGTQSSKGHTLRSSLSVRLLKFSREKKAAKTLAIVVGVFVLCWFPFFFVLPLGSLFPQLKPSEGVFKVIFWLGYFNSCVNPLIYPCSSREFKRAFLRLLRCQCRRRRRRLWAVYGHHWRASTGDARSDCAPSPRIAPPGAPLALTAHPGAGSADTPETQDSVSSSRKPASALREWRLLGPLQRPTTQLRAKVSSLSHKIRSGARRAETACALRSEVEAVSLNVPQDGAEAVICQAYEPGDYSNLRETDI
T3 sequence (P43140 whole entry): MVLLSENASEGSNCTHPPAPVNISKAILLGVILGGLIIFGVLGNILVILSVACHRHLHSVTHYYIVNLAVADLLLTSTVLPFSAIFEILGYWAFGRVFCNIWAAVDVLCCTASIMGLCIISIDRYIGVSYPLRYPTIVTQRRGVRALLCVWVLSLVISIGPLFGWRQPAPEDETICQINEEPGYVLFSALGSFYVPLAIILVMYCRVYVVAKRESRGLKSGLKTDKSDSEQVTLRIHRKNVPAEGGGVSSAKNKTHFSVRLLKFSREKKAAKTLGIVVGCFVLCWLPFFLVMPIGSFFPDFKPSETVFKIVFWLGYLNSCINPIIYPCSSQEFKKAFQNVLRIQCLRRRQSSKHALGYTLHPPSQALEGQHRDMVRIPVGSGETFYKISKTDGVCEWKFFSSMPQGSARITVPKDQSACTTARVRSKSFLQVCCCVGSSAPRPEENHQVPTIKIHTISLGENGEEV

[6] = molecular target: D(2) dopamine receptor (Rattus norvegicus, UniProt P61169); assay: Binding affinity towards Dopamine receptor D2 in rat striatum using YM-09151-2 as a radioligand; type: tissue-based; outline: as §2
D(2) dopamine receptor, sequence (P61169 whole entry): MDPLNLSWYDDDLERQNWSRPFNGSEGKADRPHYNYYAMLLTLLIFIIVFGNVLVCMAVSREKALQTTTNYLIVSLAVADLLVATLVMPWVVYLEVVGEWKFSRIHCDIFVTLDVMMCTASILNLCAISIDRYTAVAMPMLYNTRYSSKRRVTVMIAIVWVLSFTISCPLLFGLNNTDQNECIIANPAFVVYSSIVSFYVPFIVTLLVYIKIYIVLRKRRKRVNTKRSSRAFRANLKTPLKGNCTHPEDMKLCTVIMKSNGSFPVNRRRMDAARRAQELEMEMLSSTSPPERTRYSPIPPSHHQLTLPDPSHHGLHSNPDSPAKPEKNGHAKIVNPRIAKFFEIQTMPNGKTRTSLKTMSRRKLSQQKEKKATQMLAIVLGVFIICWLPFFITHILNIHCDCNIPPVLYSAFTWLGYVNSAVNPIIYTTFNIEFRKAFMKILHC

[7] = test system: Rattus norvegicus; assay: Effective intraperitoneal dose in vivo in rat after 60 mins to induce lower lip retraction; type: functional; settings: ip, 1 h; outline: as §1

| SMILES | EC50 [1] [nM] | ED50 [2] [mg/kg] | ED50 [3] [mg/kg] | Ki [4] [nM] | Log Ki [5] | Ki [6] [nM] | ED50 [7] [mg/kg] |
| --- | --- | --- | --- | --- | --- | --- | --- |
| CCNc1cccc(CNCC2(F)CCN(C(=O)c3ccc(F)c(Cl)c3)CC2)n1 | 13.2 | 0.11 | 0.32 | – | – | – | – |
| O=C(c1ccc(Cl)c(Cl)c1)N1CCC(CNCc2cccc(-n3cccn3)n2)CC1 | 30.9 | – | – | – | – | – | – |
| Cc1cc(CNCC2(F)CCN(C(=O)c3ccc(F)c(Cl)c3)CC2)nc(N(C)C)c1 | 33.1 | 0.32 | 0.89 | 0.562 | – | – | – |
| O=C(c1ccc(Cl)c(Cl)c1)N1CCC(CNCc2cccc(-c3cnco3)n2)CC1 | 2 | – | – | – | – | – | – |
| N#CC1(CNCc2cccc(-n3cccn3)n2)CCN(C(=O)c2ccc(Cl)c(Cl)c2)CC1 | 162 | – | – | 6.92 | – | – | – |
| O=C(c1ccc(Cl)c(Cl)c1)N1CCC(CNCc2cccc(N3CCC3)n2)CC1 | 7.08 | – | – | – | – | – | – |
| Cc1ccc(CNCC2(F)CCN(C(=O)c3ccc(F)c(Cl)c3)CC2)nc1-n1cccn1 | 14.8 | 0.32 | 1.3 | 0.447 | – | – | – |
| O=C(c1ccc(Cl)c(Cl)c1)N1CCC(CNCc2cccc(-c3ccco3)n2)CC1 | 5.25 | – | – | – | – | – | – |
| Cc1ccc(CNCC2(F)CCN(C(=O)c3ccc(F)c(Cl)c3)CC2)nc1-c1cc[nH]n1 | 2.75 | 0.32 | 0.89 | 2.19 | – | – | – |
| O=C(c1ccc(Cl)c(Cl)c1)N1CCC(CNCc2cccc(-c3cccs3)n2)CC1 | 5.75 | – | – | – | – | – | – |
| CN(C)c1cccc(CNCC2(F)CCN(C(=O)c3cccc(Cl)c3)CC2)n1 | 10 | 0.08 | 0.32 | 0.0977 | -6.81 | 617 | 0.11 |
| O=C(c1ccc(Cl)c(Cl)c1)N1CCC(CNCc2ncccc2F)CC1 | – | – | – | 15.1 | – | – | – |
| CN(C)c1cccc(CNCC2CCN(C(=O)c3ccc(Cl)c(Cl)c3)CC2)n1 | 20.4 | – | – | – | – | – | – |
| O=C(c1ccc(Cl)c(Cl)c1)N1CC=C(CNCc2cccc(-n3cccn3)n2)CC1 | 269 | – | – | 6.03 | – | – | – |
| CCc1ccc(CNCC2(F)CCN(C(=O)c3ccc(F)c(Cl)c3)CC2)nc1 | 407 | 1.3 | 1.8 | 8.91 | – | – | – |
| CC(C)c1ccc(CNCC2(F)CCN(C(=O)c3ccc(F)c(Cl)c3)CC2)nc1 | – | – | – | 35.5 | – | – | – |
| CNc1cccc(CNCC2(F)CCN(C(=O)c3ccc(Cl)c(Cl)c3)CC2)n1 | 6.61 | 0.11 | 0.32 | – | -6.92 | – | 0.23 |
| O=C(c1ccc(F)c(Cl)c1)N1CCC(F)(CNCc2cccc(-n3cccn3)n2)CC1 | 12.3 | 0.32 | 1.3 | 0.49 | – | – | – |
| COC1(CNCc2cccc(-n3cccn3)n2)CCN(C(=O)c2ccc(Cl)c(Cl)c2)CC1 | – | – | – | 30.2 | – | – | – |

| SMILES | EC50 [1] [nM] | ED50 [2] [mg/kg] | ED50 [3] [mg/kg] | Ki [4] [nM] | Log Ki [5] | Ki [6] [nM] | ED50 [7] [mg/kg] |
| --- | --- | --- | --- | --- | --- | --- | --- |
| O=C(c1ccc(Cl)c(Cl)c1)N1CCC(O)(CNCc2cccc(-n3cccn3)n2)CC1 | 39.8 | – | – | 1.62 | – | – | – |
| CNc1cccc(CNCC2CCN(C(=O)c3ccc(Cl)c(Cl)c3)CC2)n1 | 21.9 | – | – | – | – | – | – |
| CCN(CC)c1nc(CNCC2(F)CCN(C(=O)c3ccc(F)c(Cl)c3)CC2)ccc1C | 28.8 | 0.32 | 0.11 | 1.38 | – | – | – |
| O=C(c1ccc(Cl)c(Cl)c1)N1CCC(CF)(CNCc2cccc(-n3cccn3)n2)CC1 | 309 | – | – | 9.12 | – | – | – |
| O=C(c1ccc(Cl)c(Cl)c1)N1CCC(CNCc2cccc(-c3cc[nH]n3)n2)CC1 | 3.02 | – | – | – | – | – | – |
| CC1(CNCc2cccc(-n3cccn3)n2)CCN(C(=O)c2ccc(Cl)c(Cl)c2)CC1 | – | – | – | 37.2 | – | – | – |
| CNc1cccc(CNCC2(F)CCN(C(=O)c3ccc(F)c(Cl)c3)CC2)n1 | 12.6 | 0.11 | 0.32 | – | – | – | – |
| Cc1ccc(CNCC2(F)CCN(C(=O)c3ccc(F)c(Cl)c3)CC2)nc1N(C)C | 3.72 | 0.04 | 0.08 | – | – | – | – |
| O=C(c1ccc(Cl)c(Cl)c1)N1CCC(F)(CNCc2cccc(N3CCC3)n2)CC1 | 10.7 | 0.32 | 0.45 | 0.2 | -6.35 | 309 | 0.45 |
| Cc1ccc(N(C)C)nc1CNCC1(F)CCN(C(=O)c2ccc(F)c(Cl)c2)CC1 | 47.9 | 0.63 | 1.3 | 0.468 | – | – | – |
| O=C(c1ccc(Cl)c(Cl)c1)N1CCC(CNCc2cccc(-c3nccs3)n2)CC1 | 5.01 | – | – | – | – | – | – |
| O=C(c1ccc(Cl)c(Cl)c1)N1CCC(F)(CNCc2cccc(-c3nccs3)n2)CC1 | 22.9 | 0.45 | 1.3 | 0.794 | -6.26 | 3390 | 0.89 |
| O=C(c1ccc(F)c(Cl)c1)N1CCC(F)(CNCc2cccc(-c3cc[nH]n3)n2)CC1 | 0.724 | 0.32 | 0.32 | – | – | – | – |
| O=C(c1ccc(Cl)c(Cl)c1)N1CCC(F)(CNCc2ccccn2)CC1 | – | 0.11 | – | 5.13 | – | – | – |
| CN(C)c1cccc(CNCC2(F)CCN(C(=O)c3ccc(Cl)c(Cl)c3)CC2)n1 | 2.95 | 0.62 | 0.32 | – | -6.76 | – | 0.45 |
| CCNc1nc(CNCC2(F)CCN(C(=O)c3ccc(F)c(Cl)c3)CC2)ccc1C | 8.32 | 0.08 | 0.45 | 0.148 | – | – | – |
| Cc1ccc(CNCC2(F)CCN(C(=O)c3ccc(Cl)c(Cl)c3)CC2)nc1 | 20.9 | – | 0.62 | – | – | – | – |
| Cc1ccc(CNCC2(F)CCN(C(=O)c3ccc(F)c(Cl)c3)CC2)nc1 [BEFIRADOL] | – | 0.08 | 0.11 | – | – | – | – |
